Assay results reported in ChEMBL document CHEMBL4152384, “Pyrtriazoles, a Novel Class of Store-Operated Calcium Entry Modulators: Discovery, Biological Profiling, and in Vivo Proof-of-Concept Efficacy in Acute Pancreatitis” (J Med Chem, 2018).
Calls of active or inactive are those of the source. No cut-off for these calls is given here.

Legend:
[1] = Drug metabolism in CD1 mouse liver microsomes assessed as 3-(1-(4-(4-((Pentan-2-yloxy)carbonyl)-5-(trifluoromethyl)-1H-pyrazol-1-yl)-phenyl)-1H-1,2,3-triazol-4-yl)benzoic Acid metabolite formation at 50 uM after 60 mins by mass spectroscopic analysis; type: ADME, microsome
[2] = Drug metabolism in CD1 mouse liver microsomes assessed as 1-(4-(4-(3-Carboxyphenyl)-1H-1,2,3-triazol-1-yl)phenyl)-5-(trifluoromethyl)-1H-pyrazole-4-carboxylic Acid metabolite formation at 50 uM after 60 mins by mass spectroscopic analysis; type: ADME, microsome
[3] = target: Short transient receptor potential channel 1 & 3/Stromal interaction molecule 1/Calcium release-activated calcium channel protein 1 (Homo sapiens, UniProt P48995+Q13507+Q13586+Q96D31); assay: (§1) Modulation of TRPC1/TRPC3/STIM1/Orai1 in HEK cells assessed as induction of store-operated calcium entry by measuring residual activity preincubated for 30 mins followed by tBhQ-mediated Ca2+ depletion and Ca2+ re-addition to extracellular solution measured for 600 secs by Fluo-4 AM-based fluorometric assay relative to control; type: cell-based
Mus musculus [4] = assay: Acute toxicity in CD1 mouse assessed as histological alterations in kidney at 40 mg/kg, ip administered as single dose for 14 days; type: organism-based; settings: in vivo, 336 h
[5] = Cytotoxicity against HEK cells assessed as cell viability at 10 uM by MTT assay relative to control; type: cell-based; settings: human, read-out: Activity
Outline: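 Hek cells treated 24 h with compound at 10 μM; viability determined by MTT assay.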

[6] = Cmax in ip dosed CD1 mouse after 1 hr by LC-ESI-MS analysis; type: ADME, organism-based; design: route intraperitoneal; settings: in vivo
Mus musculus [7] = assay: Acute toxicity in CD1 mouse assessed as histological alterations in liver at 40 mg/kg, ip administered as single dose for 14 days; type: organism-based; settings: in vivo, 336 h
[8] = Plasma concentration in ip dosed CD1 mouse by LC-ESI-MS analysis; type: ADME, organism-based; settings: in vivo
[9] = Clearance in ip dosed CD1 mouse by LC-ESI-MS analysis; type: ADME, organism-based; settings: in vivo
[10] = target: Short transient receptor potential channel 1 & 3/Stromal interaction molecule 1/Calcium release-activated calcium channel protein 1 (Homo sapiens) (UniProt Q96D31+Q13507+Q13586+P48995); assay: as §1, with “activity at 10 uM” for “activity”; type: cell-based
Mus musculus [11] = assay: Acute toxicity in CD1 mouse assessed as histological alterations in ileum at 40 mg/kg, ip administered as single dose for 14 days; type: organism-based; settings: in vivo, 336 h
Mus musculus [12] = assay: Acute toxicity in CD1 mouse assessed as histological alterations in lung at 40 mg/kg, ip administered as single dose for 14 days; type: organism-based; settings: in vivo, 336 h
[13] = Metabolic stability in CD1 mouse liver S9 fraction assessed as residual compound level at 50 uM after 1 hr; type: ADME, subcellular; settings: read-out: Stability
Outline: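 Hydrolytic stability measured in mouse liver S9 fraction; residual substrate quantified after 1 h incubation.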

Mus musculus [14] = assay: Protection against cerulein-induced pancreatitis in CD1 mouse assessed as reduction in pancreatic edema at 40 mg/kg, ip administered at 30 and 150 mins post first cerulein addition by hematoxylin and eosin staining based microscopy; type: functional, organism-based
Mus musculus [15] = assay: Volume of distribution in ip dosed CD1 mouse by LC-ESI-MS analysis; type: ADME, organism-based; settings: in vivo
[16] = target: Transient receptor potential cation channel subfamily M member 8 (Homo sapiens) (UniProt Q7Z2W7); assay: Antagonist activity at TRPM8 (unknown origin) expressed in HEK cells assessed as inhibition of menthol -mediated calcium increase at 10 uM by fura-2-based assay; type: cell-based
Outline: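 TRPM8-overexpressing Hek cells; calcium rise evoked by menthol (100 μM), test compounds at 10 μM; peak amplitude read out; mean ± SEM of 600 cells from 30 plates on four separate experimental days.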

Mus musculus [17] = assay: Acute toxicity in CD1 mouse assessed as signs of distress at 40 mg/kg, ip administered as single dose for 14 days; type: organism-based; settings: in vivo, 336 h
[18] = Drug metabolism in CD1 mouse liver microsomes assessed as ester group hydrolysis at 50 uM after 60 mins in absence of NADPH/UDPGA; type: ADME, microsome; settings: 1 h
[19] = Drug metabolism in CD1 mouse liver microsomes assessed as ester group hydrolysis at 50 uM after 60 mins in presence of NADPH/UDPGA; type: ADME, microsome; settings: 1 h
Mus musculus [20] = assay: Acute toxicity in CD1 mouse assessed as mortality at 40 mg/kg, ip administered as single dose for 14 days; type: organism-based; settings: in vivo, 336 h
Mus musculus [21] = assay: Protection against cerulein-induced pancreatitis in CD1 mouse assessed as reduction in pancreatic inflammation at 40 mg/kg, ip administered at 30 and 150 mins post first cerulein addition by hematoxylin and eosin staining based microscopy; type: functional, organism-based
Mus musculus [22] = assay: Acute toxicity in CD1 mouse assessed as histological alterations in stomach at 40 mg/kg, ip administered as single dose for 14 days; type: organism-based; settings: in vivo, 336 h
Mus musculus [23] = assay: Acute toxicity in CD1 mouse assessed as effect on body weight at 40 mg/kg, ip administered as single dose for 14 days; type: organism-based; settings: in vivo, 336 h
Mus musculus [24] = assay: Acute toxicity in CD1 mouse assessed as histological alterations in heart at 40 mg/kg, ip administered as single dose for 14 days; type: organism-based; settings: in vivo, 336 h
[25] = test system: voltage-gated calcium channel (Mus musculus); assay: Antagonist activity at voltage-gated calcium channels in C57/BL6 mouse cerebellar granule cells assessed as inhibition of KCl-induced voltage dependent calcium entry at 10 uM by fura-2-based assay
Mus musculus [26] = assay: Acute toxicity in CD1 mouse assessed as histological alterations in brain at 40 mg/kg, ip administered as single dose for 14 days; type: organism-based; settings: in vivo, 336 h
[27] = Metabolic stability in CD1 mouse plasma assessed as residual compound level at 50 uM after 30 mins by LC-UV analysis; type: ADME, cell-free; settings: read-out: Stability
Outline: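 Compounds incubated in mouse plasma for 30 min; percentage of residual substrate determined.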

[28] = target: Transient receptor potential cation channel subfamily V member 1 (Homo sapiens) (UniProt Q8NER1); assay: Antagonist activity at TRPV1 (unknown origin) expressed in HEK cells assessed as inhibition of capsaicin-induced calcium increase at 10 uM by fura-2-based assay; type: cell-based
Outline: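 TRPV1-overexpressing Hek cells; calcium rise evoked by capsaicin (100 nM), test compounds at 10 μM; peak amplitude read out; mean ± SEM of 600 cells from 30 plates on four separate experimental days.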

Mus musculus [29] = assay: Protection against cerulein-induced pancreatitis in CD1 mouse assessed as reduction in neutrophil infiltration at 40 mg/kg, ip administered at 30 and 150 mins post first cerulein addition by myeloperoxidase staining based spectrophotometry; type: functional, organism-based
[30] = Half life in ip dosed CD1 mouse by LC-ESI-MS analysis; type: ADME, organism-based; settings: in vivo
[31] = test system: voltage-gated calcium channel (Mus musculus); assay: Antagonist activity at voltage-gated calcium channels in C57/BL6 mouse cerebellar granule cells assessed as inhibition of KCl-induced voltage dependent calcium entry at 10 uM by fura-2-based assay; remark: listed apart in the source

Short transient receptor potential channel 1 & 3/Stromal interaction molecule 1/Calcium release-activated calcium channel protein 1 (Homo sapiens), sequence (P48995 whole entry partner): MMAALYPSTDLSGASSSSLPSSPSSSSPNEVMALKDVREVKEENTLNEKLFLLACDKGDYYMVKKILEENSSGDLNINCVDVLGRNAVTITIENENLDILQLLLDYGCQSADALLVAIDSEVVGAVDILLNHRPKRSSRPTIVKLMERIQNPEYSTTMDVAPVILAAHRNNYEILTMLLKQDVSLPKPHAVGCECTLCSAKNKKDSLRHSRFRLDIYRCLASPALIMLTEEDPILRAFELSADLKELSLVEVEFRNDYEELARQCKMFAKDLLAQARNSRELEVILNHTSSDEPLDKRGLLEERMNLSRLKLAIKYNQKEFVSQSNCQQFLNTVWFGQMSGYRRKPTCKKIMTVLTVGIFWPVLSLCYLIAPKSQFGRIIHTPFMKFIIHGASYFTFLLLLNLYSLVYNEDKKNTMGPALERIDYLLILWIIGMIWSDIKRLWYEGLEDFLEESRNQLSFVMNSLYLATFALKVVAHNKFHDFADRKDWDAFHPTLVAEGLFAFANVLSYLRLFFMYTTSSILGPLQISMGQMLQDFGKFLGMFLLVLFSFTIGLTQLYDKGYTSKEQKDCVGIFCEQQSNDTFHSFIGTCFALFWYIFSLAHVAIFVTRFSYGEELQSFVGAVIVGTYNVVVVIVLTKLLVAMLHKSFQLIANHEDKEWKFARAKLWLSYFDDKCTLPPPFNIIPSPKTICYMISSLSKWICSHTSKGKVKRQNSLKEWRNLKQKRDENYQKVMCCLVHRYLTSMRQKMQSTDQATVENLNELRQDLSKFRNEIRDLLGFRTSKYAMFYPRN
Short transient receptor potential channel 1 & 3/Stromal interaction molecule 1/Calcium release-activated calcium channel protein 1 (Homo sapiens), sequence (Q13507 whole entry partner): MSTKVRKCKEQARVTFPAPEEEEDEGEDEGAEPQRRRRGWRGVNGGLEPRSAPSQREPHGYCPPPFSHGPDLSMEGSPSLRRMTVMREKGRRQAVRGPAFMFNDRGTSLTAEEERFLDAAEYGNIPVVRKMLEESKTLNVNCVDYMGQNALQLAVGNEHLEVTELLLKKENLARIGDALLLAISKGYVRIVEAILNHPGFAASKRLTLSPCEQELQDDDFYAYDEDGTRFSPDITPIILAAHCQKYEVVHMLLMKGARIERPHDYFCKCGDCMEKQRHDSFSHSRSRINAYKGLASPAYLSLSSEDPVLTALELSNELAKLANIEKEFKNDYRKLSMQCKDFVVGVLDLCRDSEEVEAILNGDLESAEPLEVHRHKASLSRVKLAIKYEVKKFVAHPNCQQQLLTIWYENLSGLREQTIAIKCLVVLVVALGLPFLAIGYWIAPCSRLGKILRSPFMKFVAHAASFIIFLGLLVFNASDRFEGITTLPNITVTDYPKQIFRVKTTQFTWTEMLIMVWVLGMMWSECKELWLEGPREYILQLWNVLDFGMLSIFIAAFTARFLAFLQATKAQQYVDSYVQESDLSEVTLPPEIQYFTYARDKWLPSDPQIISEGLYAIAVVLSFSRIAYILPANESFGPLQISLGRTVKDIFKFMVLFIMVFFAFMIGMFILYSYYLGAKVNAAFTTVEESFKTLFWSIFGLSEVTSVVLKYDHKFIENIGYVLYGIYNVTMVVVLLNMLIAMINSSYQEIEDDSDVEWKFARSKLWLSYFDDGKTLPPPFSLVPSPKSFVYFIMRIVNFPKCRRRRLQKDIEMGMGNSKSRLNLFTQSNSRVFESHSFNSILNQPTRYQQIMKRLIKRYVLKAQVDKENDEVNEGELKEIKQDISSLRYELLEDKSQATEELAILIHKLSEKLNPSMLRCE
Short transient receptor potential channel 1 & 3/Stromal interaction molecule 1/Calcium release-activated calcium channel protein 1 (Homo sapiens), sequence (Q13586 23-685 partner limits assumed): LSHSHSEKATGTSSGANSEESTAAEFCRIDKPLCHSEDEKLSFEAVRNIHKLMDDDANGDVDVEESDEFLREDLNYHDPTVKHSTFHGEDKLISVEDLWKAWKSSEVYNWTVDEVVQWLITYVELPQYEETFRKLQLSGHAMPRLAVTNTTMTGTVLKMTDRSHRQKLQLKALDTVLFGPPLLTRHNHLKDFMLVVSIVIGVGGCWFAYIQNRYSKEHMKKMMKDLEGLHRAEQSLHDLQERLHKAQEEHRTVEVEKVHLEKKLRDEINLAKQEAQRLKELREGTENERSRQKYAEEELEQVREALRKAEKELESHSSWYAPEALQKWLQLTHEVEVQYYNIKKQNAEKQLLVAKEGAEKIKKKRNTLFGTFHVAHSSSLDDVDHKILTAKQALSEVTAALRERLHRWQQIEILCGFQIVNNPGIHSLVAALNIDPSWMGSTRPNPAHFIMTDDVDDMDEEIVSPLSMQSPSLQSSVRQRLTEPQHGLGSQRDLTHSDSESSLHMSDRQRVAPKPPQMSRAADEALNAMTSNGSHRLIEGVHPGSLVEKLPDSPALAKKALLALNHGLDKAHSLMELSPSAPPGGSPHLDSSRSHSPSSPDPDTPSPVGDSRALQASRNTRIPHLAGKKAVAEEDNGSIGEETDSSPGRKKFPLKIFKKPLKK
Short transient receptor potential channel 1 & 3/Stromal interaction molecule 1/Calcium release-activated calcium channel protein 1 (Homo sapiens), sequence (Q96D31 whole entry): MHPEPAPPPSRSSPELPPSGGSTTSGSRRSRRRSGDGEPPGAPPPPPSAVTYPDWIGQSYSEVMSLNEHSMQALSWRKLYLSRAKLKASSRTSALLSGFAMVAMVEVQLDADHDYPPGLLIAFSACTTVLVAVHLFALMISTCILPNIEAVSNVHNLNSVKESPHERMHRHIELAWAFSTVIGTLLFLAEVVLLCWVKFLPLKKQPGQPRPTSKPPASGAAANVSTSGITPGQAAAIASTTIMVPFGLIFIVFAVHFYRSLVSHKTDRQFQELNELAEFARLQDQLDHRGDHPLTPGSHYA
Transient receptor potential cation channel subfamily M member 8 (Homo sapiens), sequence (Q7Z2W7 whole entry, looked up): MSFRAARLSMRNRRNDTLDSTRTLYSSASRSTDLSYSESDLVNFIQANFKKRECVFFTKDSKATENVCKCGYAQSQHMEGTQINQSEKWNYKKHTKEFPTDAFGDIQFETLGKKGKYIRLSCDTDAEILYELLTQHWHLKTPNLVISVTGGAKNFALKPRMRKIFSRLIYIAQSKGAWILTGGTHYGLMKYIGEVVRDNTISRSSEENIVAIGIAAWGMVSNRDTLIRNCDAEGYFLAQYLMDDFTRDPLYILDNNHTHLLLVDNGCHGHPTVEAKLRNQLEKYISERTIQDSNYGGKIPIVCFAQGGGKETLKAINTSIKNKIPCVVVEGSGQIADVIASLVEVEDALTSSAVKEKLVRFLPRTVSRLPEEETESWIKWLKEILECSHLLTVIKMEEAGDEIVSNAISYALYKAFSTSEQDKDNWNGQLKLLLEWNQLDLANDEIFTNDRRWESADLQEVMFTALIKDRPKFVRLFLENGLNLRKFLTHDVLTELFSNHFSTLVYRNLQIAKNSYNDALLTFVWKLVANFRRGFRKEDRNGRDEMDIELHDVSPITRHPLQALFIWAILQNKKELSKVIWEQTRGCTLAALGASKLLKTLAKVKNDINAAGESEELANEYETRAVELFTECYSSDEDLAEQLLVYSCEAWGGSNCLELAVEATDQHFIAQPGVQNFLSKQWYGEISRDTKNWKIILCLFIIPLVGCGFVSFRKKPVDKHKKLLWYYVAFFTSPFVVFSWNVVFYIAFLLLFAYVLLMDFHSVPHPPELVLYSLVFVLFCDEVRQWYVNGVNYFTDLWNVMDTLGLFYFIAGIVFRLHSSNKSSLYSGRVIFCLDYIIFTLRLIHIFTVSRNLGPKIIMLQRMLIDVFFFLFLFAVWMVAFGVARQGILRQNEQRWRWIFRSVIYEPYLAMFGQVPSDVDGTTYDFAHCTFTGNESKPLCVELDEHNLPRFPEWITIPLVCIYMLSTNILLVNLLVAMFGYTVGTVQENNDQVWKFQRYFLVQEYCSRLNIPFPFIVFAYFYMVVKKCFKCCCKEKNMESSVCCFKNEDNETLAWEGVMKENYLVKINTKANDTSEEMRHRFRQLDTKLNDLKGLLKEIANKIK
Transient receptor potential cation channel subfamily V member 1 (Homo sapiens), sequence (Q8NER1 whole entry): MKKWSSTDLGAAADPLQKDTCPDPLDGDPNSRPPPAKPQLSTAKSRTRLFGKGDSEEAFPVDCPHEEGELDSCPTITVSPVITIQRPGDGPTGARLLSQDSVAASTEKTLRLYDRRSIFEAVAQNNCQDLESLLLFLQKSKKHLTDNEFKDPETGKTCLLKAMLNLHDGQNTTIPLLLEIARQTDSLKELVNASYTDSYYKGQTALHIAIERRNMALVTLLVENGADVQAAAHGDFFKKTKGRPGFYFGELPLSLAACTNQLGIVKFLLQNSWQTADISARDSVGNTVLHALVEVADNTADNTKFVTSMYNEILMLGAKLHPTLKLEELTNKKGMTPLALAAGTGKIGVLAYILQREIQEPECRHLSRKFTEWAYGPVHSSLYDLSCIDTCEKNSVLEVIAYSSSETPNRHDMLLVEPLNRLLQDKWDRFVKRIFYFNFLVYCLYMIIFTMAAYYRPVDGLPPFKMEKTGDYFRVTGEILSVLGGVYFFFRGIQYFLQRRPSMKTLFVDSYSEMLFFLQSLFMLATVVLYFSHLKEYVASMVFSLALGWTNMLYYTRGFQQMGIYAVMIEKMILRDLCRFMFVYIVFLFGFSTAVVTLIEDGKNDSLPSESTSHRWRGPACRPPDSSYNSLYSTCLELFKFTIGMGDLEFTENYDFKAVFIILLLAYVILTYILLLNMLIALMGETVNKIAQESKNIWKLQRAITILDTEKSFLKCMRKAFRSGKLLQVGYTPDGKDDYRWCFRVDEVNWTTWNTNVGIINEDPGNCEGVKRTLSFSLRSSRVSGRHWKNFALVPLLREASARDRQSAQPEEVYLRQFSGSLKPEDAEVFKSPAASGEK

CCCC(C)OC(=O)c1cnn(-c2ccc(-n3cc(-c4cccc(C(=O)O)c4)nn3)cc2)c1C(F)(F)F (stereo unspecified)
Drug metabolism [1]: Metabolite_Detected
Drug metabolism [2]: Metabolite_Notdetected
IC50 [3]: 4.4 µM
Activity (Mus musculus [4]): Non-Toxic
viability at 10 µM [5]: 93.6%
Cmax [6]: 0.64 µg/mL
Activity (Mus musculus [7]): Non-Toxic
concentration [8]: 1.2 µM
CL/F [9]: 17 L/h/kg
Activity [10]: 17.5%
Activity (Mus musculus [11]): Non-Toxic
Activity (Mus musculus [12]): Non-Toxic
remaining at 1 h, 50 µM [13]: 73.7%
Activity (Mus musculus [14]): Active
Vd (Mus musculus [15]): 32 L/kg
inhibition [16]: inactive
Activity (Mus musculus [17]): Non-Toxic
Drug metabolism [18]: Metabolite_Detected
Drug metabolism [19]: Metabolite_Detected
Activity (Mus musculus [20]): Non-Toxic
Activity (Mus musculus [21]): Active
Activity (Mus musculus [22]): Non-Toxic
Activity (Mus musculus [23]): Non-Toxic
Activity (Mus musculus [24]): Non-Toxic
inhibition [25]: inactive
Activity (Mus musculus [26]): Non-Toxic
remaining at 0.5 h, 50 µM [27]: 97.8%
inhibition [28]: inactive
Activity (Mus musculus [29]): Active
half-life [30]: 1.3 h
inhibition [31]: inactive
